{"data": "Assay results from different studies", "target": "Mitogen-activated protein kinase kinase kinase 12 (MAP3K12, Homo sapiens, UniProt Q12852)", "Sequence (Q12852 1-859, as in one of the studies)": "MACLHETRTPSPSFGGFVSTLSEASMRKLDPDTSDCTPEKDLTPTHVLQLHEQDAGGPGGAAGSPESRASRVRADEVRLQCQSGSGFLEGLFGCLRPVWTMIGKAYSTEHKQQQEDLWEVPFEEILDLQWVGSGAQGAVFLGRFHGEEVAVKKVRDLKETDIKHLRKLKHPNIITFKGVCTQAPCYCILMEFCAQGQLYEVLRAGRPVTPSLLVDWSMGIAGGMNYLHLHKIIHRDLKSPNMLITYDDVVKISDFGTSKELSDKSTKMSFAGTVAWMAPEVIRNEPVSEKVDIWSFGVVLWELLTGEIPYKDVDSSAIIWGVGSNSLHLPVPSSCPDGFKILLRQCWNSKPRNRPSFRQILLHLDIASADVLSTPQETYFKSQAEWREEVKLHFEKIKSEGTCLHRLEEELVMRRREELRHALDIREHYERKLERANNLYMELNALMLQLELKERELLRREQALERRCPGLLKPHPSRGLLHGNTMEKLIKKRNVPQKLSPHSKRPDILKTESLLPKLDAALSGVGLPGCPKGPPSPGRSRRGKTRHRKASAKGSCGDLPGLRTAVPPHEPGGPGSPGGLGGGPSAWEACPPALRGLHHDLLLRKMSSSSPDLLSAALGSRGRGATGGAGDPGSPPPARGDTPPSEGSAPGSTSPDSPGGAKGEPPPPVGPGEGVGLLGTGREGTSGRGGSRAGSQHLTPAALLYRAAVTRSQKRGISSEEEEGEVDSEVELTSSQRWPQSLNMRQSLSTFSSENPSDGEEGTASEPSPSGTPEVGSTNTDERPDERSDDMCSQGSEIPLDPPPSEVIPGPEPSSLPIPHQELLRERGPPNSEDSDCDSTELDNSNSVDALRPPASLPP", "note": "Protocols differ between the studies behind these lines."}
{"SMILES": "Cc1cnc(Nc2ccc(C(=O)N3CCC(N4CCCC4)CC3)cc2)nc1-c1cc2ccccc2s1", "assay": "binding, competition with immobilised ligand", "conditions": "1 µM", "remaining binding [%]": 8.3}
{"SMILES": "N[C@H]1CCN(c2nccc(-c3cnn4ncccc34)n2)C1", "assay": "binding", "conditions": "1 µM", "remaining binding [%]": 71}
{"SMILES": "O=C(c1ccc(Nc2ncc(Cl)c(-c3ccc(Cl)s3)n2)cc1)N1CCC(N2CCCC2)CC1", "assay": "binding, competition with immobilised ligand", "conditions": "1 µM", "remaining binding [%]": 7.8}
{"SMILES": "O=C(NCC1CCOCC1)c1n[nH]cc1NC(=O)c1c(F)cccc1F", "assay": "binding, competition with immobilised ligand", "conditions": "1 µM", "remaining binding [%]": 85}
{"SMILES": "O=C1CCc2cc(Nc3cc(OC4CCOCC4)c([N+](=O)[O-])cc3Cl)ccc2N1", "assay": "cell-free assay, competition with immobilised ligand", "conditions": "1 µM", "remaining binding [%]": 100}
{"SMILES": "COc1cnc(Nc2cccc(S(N)(=O)=O)c2)nc1N1CCN(c2ccccc2)CC1", "assay": "binding, competition with immobilised ligand", "conditions": "1 µM", "remaining binding [%]": 72}
{"SMILES": "CN(C)c1nccc(-c2cnc3ncccn23)n1", "assay": "binding", "conditions": "1 µM", "remaining binding [%]": 67}
{"SMILES": "O=C(NS(=O)(=O)c1ccc(NCC2CCOCC2)c([N+](=O)[O-])c1)c1ccc(N2CCN(Cc3ccc(C(F)(F)F)cc3-c3ccc(Cl)cc3)CC2)cc1Oc1cnc2[nH]ccc2c1", "assay": "cell-free assay, competition with immobilised ligand", "conditions": "1 µM", "remaining binding [%]": 100}
{"SMILES": "C[C@@H]1CCN(c2nccc(-c3cnn4ncccc34)n2)C1", "assay": "binding", "conditions": "1 µM", "remaining binding [%]": 75}
{"SMILES": "O=C(N1CCS(=O)(=O)CC1)N1C[C@H](c2ccc(OC(F)(F)F)cc2)C[C@H](c2nc(C3CC3)no2)C1", "assay": "cell-free assay, competition with immobilised ligand", "conditions": "1 µM", "remaining binding [%]": 0}
{"SMILES": "CC1CCCN1c1nccc(-c2cnn3ncccc23)n1 (centres unmarked)", "assay": "binding", "conditions": "1 µM", "remaining binding [%]": 100}
{"SMILES": "c1cncc(-c2cccc(Nc3nccc(NC4CCCCC4)n3)c2)c1", "assay": "binding, competition with immobilised ligand", "conditions": "10 µM", "remaining binding [%]": 67}
{"SMILES": "COc1cnc(Nc2cccc(S(N)(=O)=O)c2)nc1N1CCN(c2ccccc2)C(=O)C1", "assay": "binding, competition with immobilised ligand", "conditions": "1 µM", "remaining binding [%]": 82}
{"SMILES": "CNCc1ccccc1-c1csc([C@H](C)Nc2nc(C)nc3cc(OC)c(OC)cc23)c1", "assay": "cell-free assay, competition with immobilised ligand", "conditions": "1 µM", "remaining binding [%]": 97}
{"SMILES": "COc1ncc2cc3ccccc3nc2c1C#N", "assay": "cell-free assay, competition with immobilised ligand", "conditions": "5 µM", "remaining binding [%]": 81}
{"SMILES": "CN1CCN(c2cnc3c(C4CCN(C(=O)c5ccc(OC(F)(F)F)cc5N)CC4)ncnc3c2)CC1", "assay": "cell-free assay, competition with immobilised ligand", "conditions": "1 µM", "remaining binding [%]": 100}
{"SMILES": "F[C@@H]1CCN(c2nccc(-c3cnn4ncccc34)n2)C1", "assay": "binding", "conditions": "1 µM", "remaining binding [%]": 100}
{"SMILES": "O=C(c1ccc(Nc2ncc(Cl)c(-c3cc4ccccc4s3)n2)cc1)N1CCC(N2CCCC2)CC1", "assay": "binding, competition with immobilised ligand", "conditions": "1 µM", "remaining binding [%]": 6.9}
{"SMILES": "CN(C)c1nccc(-c2cnn3ncccc23)n1", "assay": "binding", "conditions": "1 µM", "remaining binding [%]": 98}
{"SMILES": "Cc1cc(-n2nc(Cc3cc(F)cc(C(F)(F)F)c3)nc2C)ccc1C(N)=O", "assay": "cell-free assay, competition with immobilised ligand", "conditions": "1 µM", "remaining binding [%]": 100}
